Reference: ChEMBL document CHEMBL4229550, “An antimycobacterial pleuromutilin analogue effective against dormant bacilli” (Bioorg Med Chem, 2018)
Values after ≈ are worked out from the molar mass of the structure shown. Active and inactive are the calls of the source. The calls are words filed in the database; no cut-off is given here.

Key:
[1] = Selectivity index, ratio of IC50 for African green monkey Vero cells to MIC100 for replicating Mycobacterium tuberculosis H37Rv by MABA; assay type: toxicity; conditions: read-out: Selectivity Index
Method in brief: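 Vero cells are cultured in EMEM with 10% FBS and exposed for 72 h to 0.78–200 µg/mL. Medium is switched to phenol-red-free EMEM, MTT is added, and formazan is read at 570 nm to give IC50. The selectivity index is Vero IC50 divided by the MABA MIC.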

[2] = test system: Mycobacterium tuberculosis; assay: Antibacterial activity against Mycobacterium tuberculosis Erdman infected in Balb/c mouse assessed as reduction in bacterial load in lungs at 2.5 mg/kg, po for 3 weeks starting from 10 days post infection measured on day 21 post infection; assay type: functional, Erdman = ATCC 35801
Method in brief: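 Female BALB/c mice, 7–8 weeks old, are aerosol-infected with Mtb Erdman. From day 10 they receive oral gavage in water for three weeks, in groups of 5. Lungs and spleens are harvested at day 21 post-infection and plated for CFU. Efficacy is the log10 reduction in lung burden versus untreated (vehicle) controls.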

[3] = test system: Mycobacterium tuberculosis; assay: Antibacterial activity against replicating Mycobacterium tuberculosis H37Rv incubated for 15 days under aerobic condition by MABA; assay type: functional; conditions: 360 h, read-out: MIC100
Method in brief: (§1)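 Mtb H37Rv grown in 7H9/OADC at 37 °C with shaking to OD600 0.5. The 0.5-OD culture is exposed aerobically to serial dilutions for 15 days at 37 °C. Resazurin (0.02% stock) is then added for 4 h at 37 °C with shaking.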

[4] = test system: Mycobacterium tuberculosis; assay: Bactericidal activity against non-replicating Mycobacterium tuberculosis CDC1551 expressing tdTomato infected in mouse J774A.1 cells at 2 times MIC up to 72 hrs by UV-Visible spectroscopic method; assay type: functional, organism-based
Method in brief: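 J774A.1 macrophages are seeded at […] cells/well in DMEM and incubated overnight at 37 °C. They are infected with saline-washed Mtb CDC1551-tdTomato (10^6 bacteria, MOI ≈10), and extracellular bacteria are washed off with PBS. Treatment is at 2×MIC, with fluorescence emission read at 581 nm at 24, 48, 72 and 96 h. Survivors are confirmed by serial dilution and plating on 7H11.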

[5] = test system: Mycobacterium tuberculosis; assay: Bactericidal activity against replicating Mycobacterium tuberculosis H37Rv incubated for 15 days under aerobic condition by MABA; assay type: functional; conditions: 360 h; method in brief: as §1
Vero = assay: Cytotoxicity against African green monkey Vero cells assessed as reduction in cell viability after 72 hrs by MTT assay; assay type: cell-based; conditions: Chlorocebus sabaeus
Method in brief: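 Vero cells were grown in complete EMEM with 10% FBS and exposed for 72 h to 0.78–200 µg/mL. The medium was then swapped for phenol-red-free EMEM and MTT was added. Formazan absorbance was read at 570 nm to give IC50.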

NNC(=O)c1ccncc1 [ISONIAZID]
selectivity ratio [1]: > 2000
log(activity) [2]: 4.22
MIC [3]: 0.04 to 0.1 µg/mL (≈ 0.292 to 0.729 µM)
Activity [4]: inactive
MBC [5]: 0.57 µg/mL (≈ 4.16 µM)
IC50 (Vero): > 200 µg/mL
